Source: ChEMBL document CHEMBL5260840 (J Med Chem, 2019)
Calls of active or inactive are those of the source. The calls are words filed in the database; no cut-off is given here.

Columns and labels:
[1] = biological target: T1, von Hippel-Lindau disease tumor suppressor/Bromodomain-containing protein 9 (Homo sapiens) (UniProt Q9H8M2+P40337); experiment: PROTAC activity at VHL/BRD9 in human Ri-1 cells assessed as remaining BRD9 protein level at 10 nM incubated for 2 hrs by Western blot analysis relative to control; type: cell-based
How it was run: (§1)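 Ri-1 cells exposed to compound for the stated time before harvest; BRD9, BRD7 and β-actin measured by Western blot, band intensities quantified and set against DMSO-treated control.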

[2] = biological target: T2, von Hippel-Lindau disease tumor suppressor/Bromodomain-containing protein 7 (Homo sapiens) (UniProt Q9NPI1+P40337); experiment: PROTAC activity at VHL/BRD7 in human Ri-1 cells assessed as remaining BRD7 protein level at 1 nM incubated for 8 hrs by Western blot analysis relative to control; type: cell-based
[3] = biological target: T1, von Hippel-Lindau disease tumor suppressor/Bromodomain-containing protein 9 (Homo sapiens); experiment: PROTAC activity at VHL/BRD9 in human Ri-1 cells assessed as remaining BRD9 protein level at 10 nM incubated for 8 hrs by Western blot analysis relative to control; type: cell-based; how it was run: as §1
[4] = biological target: T2, von Hippel-Lindau disease tumor suppressor/Bromodomain-containing protein 7 (Homo sapiens); experiment: PROTAC activity at VHL/BRD7 in human Ri-1 cells assessed as remaining BRD7 protein level at 10000 nM incubated for 2 hrs by Western blot analysis relative to control; type: cell-based; how it was run: as §1
[5] = biological target: T2, von Hippel-Lindau disease tumor suppressor/Bromodomain-containing protein 7 (Homo sapiens); experiment: PROTAC activity at VHL/BRD7 in human Ri-1 cells assessed as remaining BRD7 protein level at 100 nM incubated for 4 hrs by Western blot analysis relative to control; type: cell-based; how it was run: as §1
[6] = biological target: T1, von Hippel-Lindau disease tumor suppressor/Bromodomain-containing protein 9 (Homo sapiens); experiment: PROTAC activity at VHL/BRD9 in human Ri-1 cells assessed as remaining BRD9 protein level at 1 uM incubated for 8 hrs by Western blot analysis relative to control; type: cell-based; how it was run: as §1
[7] = biological target: T1, von Hippel-Lindau disease tumor suppressor/Bromodomain-containing protein 9 (Homo sapiens); experiment: PROTAC activity at VHL/BRD9 in human Ri-1 cells assessed as BRD9 protein degradation in the presence of MLN4924 by Western blot analysis; type: cell-based; how it was run: as §1
[8] = biological target: T1, von Hippel-Lindau disease tumor suppressor/Bromodomain-containing protein 9 (Homo sapiens); experiment: PROTAC activity at VHL/BRD9 in human Ri-1 cells assessed as remaining BRD9 protein level at 0.1 nM incubated for 8 hrs by Western blot analysis relative to control; type: cell-based; how it was run: as §1
[9] = biological target: T2, von Hippel-Lindau disease tumor suppressor/Bromodomain-containing protein 7 (Homo sapiens); experiment: PROTAC activity at VHL/BRD7 in human HeLa cells assessed as remaining BRD7 protein level at 1 uM incubated for 4 hrs by Western blot analysis relative to control; type: cell-based
[10] = biological target: T2, von Hippel-Lindau disease tumor suppressor/Bromodomain-containing protein 7 (Homo sapiens); experiment: PROTAC activity at VHL/BRD7 in human Ri-1 cells assessed as remaining BRD7 protein level at 10 nM incubated for 2 hrs by Western blot analysis relative to control; type: cell-based
[11] = biological target: T1, von Hippel-Lindau disease tumor suppressor/Bromodomain-containing protein 9 (Homo sapiens); experiment: PROTAC activity at VHL/BRD9 in human Ri-1 cells assessed as remaining BRD9 protein level at 10000 nM incubated for 2 hrs by Western blot analysis relative to control; type: cell-based; how it was run: as §1
[12] = Stability in human plasma at 10 uM measured upto 180 mins by UPLC-MS/MS analysis; type: ADME, cell-free; conditions: 3 h
EOL1 = experiment: Antiproliferative activity against human EOL1 cells assessed as inhibition of cell growth incubated for 7 days by CellTiterGlo assay; type: functional, cell-based; conditions: EOL1, 168 h
[13] = Kinetic aqueous solubility of the compound by laser nephelometry; type: physicochemical; conditions: read-out: Kinetic_solubility
How it was run: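 Laser nephelometry. DMSO stocks serially diluted from 10 mM to 0.5 mM, then mixed into water to give final 250–12 µM with 2.5% final DMSO. Triplicate aliquots read immediately.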

[14] = biological target: Von Hippel-Lindau disease tumor suppressor/Elongin B/Elongin C (Homo sapiens) (UniProt P40337+Q15370+Q15369); experiment: Negative co-operative binding affinity to 6His-tagged human VHL/ElonginC/ElonginB expressed in Escherichia coli BL21 (DE3) cells assessed as total gibb's free energy change in the presence of BRD9-BD as complex with compound by ITC analysis
[15] = biological target: T2, von Hippel-Lindau disease tumor suppressor/Bromodomain-containing protein 7 (Homo sapiens); experiment: PROTAC activity at VHL/BRD7 in human Ri-1 cells assessed as BRD7 protein degradation at 100 nM incubated for 4 hrs by MS proteomics analysis; type: cell-based
[16] = biological target: T1, von Hippel-Lindau disease tumor suppressor/Bromodomain-containing protein 9 (Homo sapiens); experiment: PROTAC activity at VHL/BRD9 in human Ri-1 cells assessed as remaining BRD9 protein level at 1 nM incubated for 8 hrs by Western blot analysis relative to control; type: cell-based; how it was run: as §1
[17] = biological target: T1, von Hippel-Lindau disease tumor suppressor/Bromodomain-containing protein 9 (Homo sapiens); experiment: PROTAC activity at VHL/BRD9 in human Ri-1 cells assessed as remaining BRD9 protein level at 10 nM incubated for 48 hrs by Western blot analysis relative to control; type: cell-based; how it was run: as §1
[18] = biological target: T2, von Hippel-Lindau disease tumor suppressor/Bromodomain-containing protein 7 (Homo sapiens); experiment: PROTAC activity at VHL/BRD7 in human Ri-1 cells assessed as remaining BRD7 protein level at 10 nM incubated for 4 hrs by Western blot analysis relative to control; type: cell-based
[19] = biological target: T2, von Hippel-Lindau disease tumor suppressor/Bromodomain-containing protein 7 (Homo sapiens); experiment: PROTAC activity at VHL/BRD7 in human Ri-1 cells assessed as BRD7 protein degradation at 100 nM pre-incubated for 30 mins with VH298 followed by compound addition and measured after 4 hrs by Western blot analysis; type: cell-based
[20] = biological target: T2, von Hippel-Lindau disease tumor suppressor/Bromodomain-containing protein 7 (Homo sapiens); experiment: PROTAC activity at VHL/BRD7 in human Ri-1 cells assessed as remaining BRD7 protein level at 100 nM incubated for 48 hrs by Western blot analysis relative to control; type: cell-based; how it was run: as §1
[21] = biological target: T2, von Hippel-Lindau disease tumor suppressor/Bromodomain-containing protein 7 (Homo sapiens); experiment: PROTAC activity at VHL/BRD7 in human Ri-1 cells assessed as remaining BRD7 protein level at 100 nM incubated for 2 hrs by Western blot analysis relative to control; type: cell-based; how it was run: as §1
[22] = biological target: T2, von Hippel-Lindau disease tumor suppressor/Bromodomain-containing protein 7 (Homo sapiens); experiment: PROTAC activity at VHL/BRD7 in human Ri-1 cells assessed as remaining BRD7 protein level at 100 nM incubated for 8 hrs by Western blot analysis relative to control; type: cell-based; how it was run: as §1
[23] = biological target: T2, von Hippel-Lindau disease tumor suppressor/Bromodomain-containing protein 7 (Homo sapiens); experiment: PROTAC activity at VHL/BRD7 in human Ri-1 cells assessed as BRD7 protein degradation in the presence of MG132 by Western blot analysis; type: cell-based
[24] = biological target: T1, von Hippel-Lindau disease tumor suppressor/Bromodomain-containing protein 9 (Homo sapiens); experiment: PROTAC activity at VHL/BRD9 in human Ri-1 cells assessed as remaining BRD9 protein level at 10 nM incubated for 4 hrs by Western blot analysis relative to control; type: cell-based; how it was run: as §1
[25] = biological target: T1, von Hippel-Lindau disease tumor suppressor/Bromodomain-containing protein 9 (Homo sapiens); experiment: PROTAC activity at VHL/BRD9 in human Ri-1 cells assessed as remaining BRD9 protein level at 100 nM incubated for 1 hrs by Western blot analysis relative to control; type: cell-based; how it was run: as §1
A204 = experiment: Antiproliferative activity against human A204 cells assessed as inhibition of cell growth incubated for 7 days by CellTiterGlo assay; type: functional, cell-based; conditions: A204, 168 h
[26] = biological target: T2, von Hippel-Lindau disease tumor suppressor/Bromodomain-containing protein 7 (Homo sapiens); experiment: PROTAC activity at VHL/BRD7 in human Ri-1 cells assessed as remaining BRD7 protein level at 0.1 nM incubated for 8 hrs by Western blot analysis relative to control; type: cell-based
[27] = biological target: T2, von Hippel-Lindau disease tumor suppressor/Bromodomain-containing protein 7 (Homo sapiens); experiment: PROTAC activity at VHL/BRD7 in human Ri-1 cells assessed as remaining BRD7 protein level at 10 nM incubated for 8 hrs by Western blot analysis relative to control; type: cell-based; how it was run: as §1
[28] = biological target: T1, von Hippel-Lindau disease tumor suppressor/Bromodomain-containing protein 9 (Homo sapiens); experiment: PROTAC activity at VHL/BRD9 in human Ri-1 cells assessed as remaining BRD9 protein level at 10 nM incubated for 24 hrs by Western blot analysis relative to control; type: cell-based; how it was run: as §1

T2 sequence (P40337 whole entry, looked up): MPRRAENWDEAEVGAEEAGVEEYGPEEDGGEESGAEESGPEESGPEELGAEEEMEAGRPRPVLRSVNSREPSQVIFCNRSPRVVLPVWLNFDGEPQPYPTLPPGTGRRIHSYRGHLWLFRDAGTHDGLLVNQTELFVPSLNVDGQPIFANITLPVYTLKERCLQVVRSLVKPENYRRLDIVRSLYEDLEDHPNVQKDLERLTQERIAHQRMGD
T2 sequence (Q9NPI1 whole entry, looked up): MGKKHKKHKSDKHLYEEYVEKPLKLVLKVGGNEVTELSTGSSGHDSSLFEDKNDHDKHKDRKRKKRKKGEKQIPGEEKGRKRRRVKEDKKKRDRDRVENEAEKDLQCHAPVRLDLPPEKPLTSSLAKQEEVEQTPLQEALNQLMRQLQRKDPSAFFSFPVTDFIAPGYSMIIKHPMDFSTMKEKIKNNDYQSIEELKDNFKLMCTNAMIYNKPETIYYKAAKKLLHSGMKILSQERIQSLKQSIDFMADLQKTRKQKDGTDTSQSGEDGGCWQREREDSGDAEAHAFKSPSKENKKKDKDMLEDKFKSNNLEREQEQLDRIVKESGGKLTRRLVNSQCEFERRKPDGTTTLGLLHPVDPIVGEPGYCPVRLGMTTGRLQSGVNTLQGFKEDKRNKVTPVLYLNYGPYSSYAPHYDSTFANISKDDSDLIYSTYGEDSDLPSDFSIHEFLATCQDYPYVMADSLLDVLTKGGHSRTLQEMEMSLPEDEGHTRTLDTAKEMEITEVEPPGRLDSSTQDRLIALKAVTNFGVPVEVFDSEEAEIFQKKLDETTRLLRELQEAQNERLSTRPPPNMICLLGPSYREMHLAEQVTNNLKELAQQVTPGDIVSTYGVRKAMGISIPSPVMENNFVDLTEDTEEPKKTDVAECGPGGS
T1 sequence (P40337 whole entry, looked up): as the sequence (P40337 whole entry, looked up) above
T1 sequence (Q9H8M2 whole entry, looked up): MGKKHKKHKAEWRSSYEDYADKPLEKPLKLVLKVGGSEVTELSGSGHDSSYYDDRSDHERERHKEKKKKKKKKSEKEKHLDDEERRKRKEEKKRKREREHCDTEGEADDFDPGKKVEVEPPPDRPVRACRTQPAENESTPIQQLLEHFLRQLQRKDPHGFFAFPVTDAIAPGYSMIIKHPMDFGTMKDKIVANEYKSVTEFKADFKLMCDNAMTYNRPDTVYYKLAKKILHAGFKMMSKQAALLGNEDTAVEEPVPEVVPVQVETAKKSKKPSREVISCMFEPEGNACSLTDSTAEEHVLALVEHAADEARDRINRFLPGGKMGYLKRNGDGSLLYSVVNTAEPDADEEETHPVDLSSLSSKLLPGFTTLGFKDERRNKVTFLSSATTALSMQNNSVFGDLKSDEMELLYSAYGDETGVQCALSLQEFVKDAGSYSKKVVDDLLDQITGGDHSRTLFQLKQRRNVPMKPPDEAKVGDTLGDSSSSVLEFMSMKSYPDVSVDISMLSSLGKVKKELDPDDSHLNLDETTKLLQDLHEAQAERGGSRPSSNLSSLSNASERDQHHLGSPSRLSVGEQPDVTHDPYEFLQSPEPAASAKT
Chain of Von Hippel-Lindau disease tumor suppressor/Elongin B/Elongin C (Homo sapiens) (P40337 whole entry, looked up): as the sequence (P40337 whole entry, looked up) above
Chain of Von Hippel-Lindau disease tumor suppressor/Elongin B/Elongin C (Homo sapiens) (Q15369 whole entry, looked up): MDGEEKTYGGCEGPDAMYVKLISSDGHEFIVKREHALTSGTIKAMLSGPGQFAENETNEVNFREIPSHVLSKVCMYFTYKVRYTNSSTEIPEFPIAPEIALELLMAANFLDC
Chain of Von Hippel-Lindau disease tumor suppressor/Elongin B/Elongin C (Homo sapiens) (Q15370 whole entry, looked up): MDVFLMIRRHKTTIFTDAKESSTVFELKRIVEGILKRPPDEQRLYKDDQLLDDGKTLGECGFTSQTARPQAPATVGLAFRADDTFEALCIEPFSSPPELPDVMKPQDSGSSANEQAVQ

Structure (SMILES): COc1cc(-c2cn(C)c(=O)c3cnccc23)cc(OC)c1CN1CCN(CCCCCOc2cc(-c3scnc3C)ccc2CNC(=O)[C@@H]2C[C@@H](O)CN2C(=O)[C@@H](NC(=O)C2(F)CC2)C(C)(C)C)CC1
- Activity [1]: 35%
- Activity [2]: 100%
- Activity [3]: 14%
- Activity [4]: 75%
- Activity [5]: 7%
- Activity [6]: 16%
- Activity [7]: inactive
- Activity [8]: 80%
- Activity [9]: 10%
- Activity [10]: 52%
- Activity [11]: 89%
- Stability [12]: Stable
- IC50 (EOL1): 3.39 nM
- solubility kinetic [13]: ≤ 100 µM
- deltaG [14]: -21.7 kcal/mol
- Activity [15]: Active
- Activity [16]: 62%
- Activity [17]: 2%
- Activity [18]: 42%
- Activity [19]: inactive
- Activity [20]: 3%
- Activity [21]: 8%
- Activity [22]: 5%
- Activity [23]: inactive
- Activity [24]: 31%
- Activity [25]: 34%
- IC50 (A204): 39.8 nM
- Activity [26]: 109%
- Activity [27]: 33%
- Activity [28]: 17%
